Activity calls are given as the source filed them.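 The calls were made as follows, unless noted: active = inhibition at or above 50% at 10 µM; inactive = inhibition below 50%.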
What was measured:
[1] = inhibitors of TNFa-induced NFkB p65 translocation, primary screen, imaging, HUVEC, MLSMR starter and 10KST1 sets (AID 438;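 active = inhibition above 20% together with a positive visual image hit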;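 also: compound added about 3h40 before a 20 min TNFalpha stimulation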;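 as to inhibition: signal is the nuclear over cytoplasmic p65 intensity ratio per well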); details: HUVEC TNFa-induced p65 nuclear translocation; cell count: measured here: nuclei count (cytotoxicity indicator), at 2.08 µM; inhibition: at 2 µM, stronger effect = higher value, 0% TNFa-plus-vehicle, 100% no-TNFa wells
[2] = inhibitors of mutant huntingtin aggregation, primary screen, imaging, exon1htt(103Q)mCFP cells, high-content imaging (AID 483;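 active = visual image review flags a hit and inhibition of aggregation exceeds 20%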;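 also: compound exposure lasted 3 days before fixation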;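 as to nuclei count: percent of the per-plate median nuclei count of sample wells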); details: exon1htt(103Q)mCFP cell line, aggregate imaging, at 2 µM; inhibition of aggregation: stronger effect = higher value; nuclei count: measured here: cell count, toxicity
[3] = inhibitors of E-selectin induction by TNFa, primary screen, imaging, HUVEC, immunofluorescence, MLSMR starter and 10KST1 sets (AID 487;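 active = visually confirmed hit in the image check and inhibition above 20%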;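 as to inhibition: signal is fraction of cell area covered by stained E-selectin grains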;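 as to nuclei count: 100% = median nuclei count of all wells on the same plate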); details: HUVEC TNFalpha-induced E-selectin immunofluorescence imaging, at 2 µM; inhibition: stronger effect = higher value; nuclei count: measured here: cell number, toxicity
[4] = target: Voltage-gated potassium channel subunit beta-2 (Rattus norvegicus) (UniProt P62483); experiment: KvBeta enzyme negative modulators, primary screen, biochemical, NADPH fluorescence (AID 622;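 active = fluorescence slope higher than the sample average by over 3 SD, cut at about -0.22 in these data, passing the limit was not always enough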;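 also: slope of raw intensity against log time taken from 70 to 1610 s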); details: recombinant KvBeta, 4-cyanobenzaldehyde reduction, at 10 µM, stronger effect = higher value
[5] = target: Voltage-gated potassium channel subunit beta-2 (Rattus norvegicus) (UniProt P62483); experiment: KvBeta positive modulators, primary screen, biochemical, NADPH fluorescence (AID 623;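 active = NADPH fluorescence slope more negative than the mean of all samples by about 3 SD, 99.7% confidence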;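 also: fluorescence intensity change per second fitted from 20 to 320 s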); details: Recombinant KvBeta, NADPH fluorescence decrease slope, 10 min; at 10 µM; stronger effect = lower value
[6] = target: Muscarinic acetylcholine receptor M4 (Homo sapiens) (UniProt P08173); experiment: compounds altering M4/GIRK thallium flux, either direction, primary screen, M4 allosteric agonist project, cell-based, HEK293 M4/GIRK, BTC-AM (AID 625;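 active = fluorescence slope after compound addition differing from the mean of all tested samples at 99.7% confidence, mostly higher but some lower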;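 also: thallium influx through GIRK channels coupled to M4 in HEK293 cells with BTC-AM dye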); details: at 10 µM, actives lie on both sides
In short: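 assay system = HEK293 cells with M4 receptor and GIRK channels | medium = pH 7.3 thallium assay buffer | doses = 10 µM final, single point | timing = cells overnight at 37 °C, BTC-AM loading 1 h, reads 2 min total | signal = BTC-AM fluorescence, 1 Hz kinetic reads | read-out = post-addition slope, 15–24 s, of baseline-normalized fluorescence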

[7] = inhibitors of Sendai virus-induced IRF3 signaling, primary screen, TLR/RLR signaling modifier project, cell-based, Sendai virus stimulus, luciferase, 10K MLSCN set (AID 602276); details: HEK293 RL24 IRF3 luciferase reporter, at 10 µM, stronger effect = higher value;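 also: firefly luciferase from ISG56 promoter only with Renilla not read in this screen; 0% = Sendai virus plus DMSO and 100% = medium plus DMSO without virus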
[8] = inhibitors of poly I:C-induced TLR3 signaling, primary screen, cell-based, poly I:C stimulus, luciferase, 10K MLSCN set (AID 602277;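 active = inhibition of the reporter signal at or above 50%; inactive = inhibition below 50%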); details: HEK293-TLR3 RL24 IRF3 luciferase reporter, at 10 µM, stronger effect = higher value
[9] = target: Alpha-2C adrenergic receptor (Homo sapiens) (UniProt P18825); experiment: modulators of alpha2C/GIRK thallium flux, primary screen, cell-based, HEK293 alpha2C/GIRK1/2 (AID 624;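 active = fluorescence slope after compound addition differing from the mean of all screened samples at 99.7% confidence, in either direction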;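 also: slope of fluorescence ratio to pre-addition baseline per second over 15 to 24 s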); details: thallium flux BTC fluorescence, at 10 µM, actives lie on both sides
[10] = inhibitors of larval lipid processing in zebrafish, primary screen, whole organism, PED6 fluorescence, gall bladder and intestine (AID 686;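 active = a full or partial loss of lipid-probe fluorescence in the fish gall bladder, intestine or both, judged by eye; inactive = no fluorescence loss, or compound toxic to the fish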;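 also: larvae 5 to 7 days old with five fish per well; signal comes from phospholipase A2 cleavage of quenched PED6 carried via bile; overnight exposure to compound and PED6 before scoring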); details: Zebrafish larvae PED6 lipid processing, fluorescence scoring; screened at 20 µM (by protocol)
In short: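 Also added: quenched phospholipase substrate PED6, 100 nM final, ingested by larvae; System: zebrafish larvae, 5-7 d; Quantity: 5 larvae per well; Compound: 20 µM single dose; Schedule: overnight compound and PED6 incubation; Read-out: visual per-well fluorescence inhibition score; Measured by: By-eye fluorescence microscopy; Medium: E3.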

Voltage-gated potassium channel subunit beta-2 (Rattus norvegicus), sequence (P62483 whole entry, looked up): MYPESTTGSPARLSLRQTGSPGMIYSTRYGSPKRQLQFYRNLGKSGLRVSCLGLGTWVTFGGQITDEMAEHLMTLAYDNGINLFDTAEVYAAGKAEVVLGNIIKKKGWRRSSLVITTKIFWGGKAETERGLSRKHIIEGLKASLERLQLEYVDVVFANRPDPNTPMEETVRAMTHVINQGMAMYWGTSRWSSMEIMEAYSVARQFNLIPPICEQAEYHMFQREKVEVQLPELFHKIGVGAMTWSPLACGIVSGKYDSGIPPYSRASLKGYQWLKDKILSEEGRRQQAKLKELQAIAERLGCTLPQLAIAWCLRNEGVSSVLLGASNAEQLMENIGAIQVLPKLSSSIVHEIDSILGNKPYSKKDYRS
Alpha-2C adrenergic receptor (Homo sapiens), sequence (P18825 whole entry, looked up): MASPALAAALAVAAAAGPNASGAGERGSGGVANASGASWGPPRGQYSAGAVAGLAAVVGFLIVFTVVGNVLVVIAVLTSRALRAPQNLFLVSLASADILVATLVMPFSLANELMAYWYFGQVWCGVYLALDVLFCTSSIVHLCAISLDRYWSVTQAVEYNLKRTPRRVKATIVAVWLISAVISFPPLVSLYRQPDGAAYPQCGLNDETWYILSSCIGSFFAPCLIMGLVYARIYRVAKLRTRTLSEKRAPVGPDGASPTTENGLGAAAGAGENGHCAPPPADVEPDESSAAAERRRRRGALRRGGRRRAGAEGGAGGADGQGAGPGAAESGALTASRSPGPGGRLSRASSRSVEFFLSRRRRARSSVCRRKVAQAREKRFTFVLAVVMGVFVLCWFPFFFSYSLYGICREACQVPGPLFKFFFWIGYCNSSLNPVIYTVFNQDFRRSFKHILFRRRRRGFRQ
Muscarinic acetylcholine receptor M4 (Homo sapiens), sequence (P08173 whole entry, looked up): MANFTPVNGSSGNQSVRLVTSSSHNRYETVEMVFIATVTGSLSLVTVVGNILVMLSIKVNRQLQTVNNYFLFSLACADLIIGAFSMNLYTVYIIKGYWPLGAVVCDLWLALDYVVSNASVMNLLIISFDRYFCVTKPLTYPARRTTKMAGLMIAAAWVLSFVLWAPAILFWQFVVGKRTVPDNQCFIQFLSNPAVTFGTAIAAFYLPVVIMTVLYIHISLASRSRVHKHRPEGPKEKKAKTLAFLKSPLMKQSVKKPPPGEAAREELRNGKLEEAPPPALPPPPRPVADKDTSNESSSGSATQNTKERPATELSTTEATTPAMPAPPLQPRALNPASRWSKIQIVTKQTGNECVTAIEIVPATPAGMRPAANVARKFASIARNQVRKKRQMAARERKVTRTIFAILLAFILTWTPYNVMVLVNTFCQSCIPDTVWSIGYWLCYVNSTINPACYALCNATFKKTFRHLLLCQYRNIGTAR

SMILES | cell count [1] | inhibition [1] | inhibition of aggregation [2] | nuclei count [2] [%] | inhibition [3] | nuclei count [3] [%] | fluorescence slope [4] | NADPH fluorescence slope [5] | fluorescence slope [6] | inhibition [7] | inhibition [8] | slope [9] | outcome [10]
CCCC(=O)N1CCN(c2ccc(NC(=O)c3ccc(Br)o3)cc2)CC1 | 232 | 0.6% (inactive) | 7.1% (inactive) | 58.2 | -64.1% (inactive) | 116 | -0.457 (inactive) | 6.7e-06 (inactive) | 0.00487 (inactive) | -9.3% (inactive) | -42.4% (inactive) |  | 
CC1(C)CC(=O)c2cnc(NCc3ccco3)nc2C1 | 480 | 7.7% (inactive) | -7.2% (inactive) | 96.1 | -165% (inactive) | 150 | -0.407 (inactive) | -1.8e-05 (inactive) | 0.00659 (inactive) | -11.5% (inactive) | -26.2% (inactive) |  | 
CCOc1ccc(NC(=O)c2ccncc2)cc1 | 631 | 3.6% (inactive) | 8.2% (inactive) | 98.3 | -122% (inactive) | 106 | -0.466 (inactive) | -4.7e-05 (inactive) | 0.0047 (inactive) | -5.38% (inactive) | -19.1% (inactive) |  | 
COC(=O)Cc1[nH]nc2c1C(C1C=CCCC1)C(C#N)=C(N)O2 (stereo not given) | 592 | 5.7% (inactive) | 7.6% (inactive) | 90.6 | -0.2% (inactive) | 117 | -0.41 (inactive) | 2.6e-05 (inactive) | 0.00509 (inactive) | 18.7% (inactive) | 26.3% (inactive) |  | 
CCOC(=O)N1CCC2(CC1)CC(=O)c1c(ccc3oc(C(=O)O)c(C)c13)O2 | 313 | -4.1% (inactive) | -17.7% (inactive) | 99 | -83.8% (inactive) | 105 | -0.413 (inactive) | -1.7e-05 (inactive) | 0.00564 (inactive) | 0.598% (inactive) | 11.3% (inactive) |  | 
FC(F)(F)c1ccc(Sc2nnc(-c3cccs3)n2CC2CCCO2)nc1 (stereo not given) | 357 | -21.4% (inactive) | -3% (inactive) | 83.2 | -85.5% (inactive) | 104 | -0.424 (inactive) | -7.7e-06 (inactive) |  | 13.6% (inactive) | 6.99% (inactive) | 0.00449 (inactive) | inactive
Cc1c(NS(=O)(=O)c2ccc3c(c2)c(=O)n(C)c(=O)n3C)c(=O)n(-c2ccccc2)n1C | 394 | -4.4% (inactive) | -4.4% (inactive) | 124 | -27.8% (inactive) | 115 | -0.412 (inactive) | 0.000112 (inactive) | 0.00512 (inactive) | 11.2% (inactive) | 25% (inactive) |  | 
O=C(Nc1ccc2oc(-c3ccncc3)nc2c1)c1cccs1 | 159 | 108% (active) | -8.6% (inactive) | 103 | 14.7% (inactive) | 113 | -0.346 (inactive) | -0.000115 (inactive) | 0.00345 (inactive) | -55.9% (inactive) | -120% (inactive) |  | 
CC(c1ccco1)N(C(=O)COc1ccc(Cl)cc1Cl)c1ccccn1 (stereo not given) | 720 | 2.4% (inactive) | -4.8% (inactive) | 96 | -108% (inactive) | 119 | -0.466 (inactive) | -6.4e-05 (inactive) | 0.00469 (inactive) | 2.26% (inactive) | -73.7% (inactive) |  | 
CCN(CC(=O)Nc1ccc2c(c1)OCCO2)Cc1cc(=O)oc2cc(C)c(C)cc12 | 337 | -9.6% (inactive) | 8.8% (inactive) | 96.4 | -2.6% (inactive) | 119 | -0.474 (inactive) | -3.1e-05 (inactive) |  | 25.7% (inactive) | 16.9% (inactive) | 0.00545 (inactive) | inactive
COc1cc2[nH]c(=O)n(CCC(=O)N3CCc4ccccc4C3)c(=O)c2cc1OC | 452 | -20.3% (inactive) | 6.9% (inactive) | 94.4 | -83.3% (inactive) | 108 | -0.15 (inactive) | -9.5e-06 (inactive) | 0.00747 (inactive) | 14.4% (inactive) | -15.8% (inactive) |  | 
COc1cc(CNc2ccc(N3CCOCC3)c(C(=O)O)c2)ccc1OCC(N)=O | 362 | -2.2% (inactive) | -15.5% (inactive) | 99.3 | 26.6% (inactive) | 98.6 | -0.343 (inactive) | 0.000117 (inactive) | 0.00665 (inactive) | 5.32% (inactive) | 9.86% (inactive) |  | 
CCOC(=O)c1cccc(NC(=O)CSc2nc3ccccc3c(=O)n2CC)c1 | 360 | 4.2% (inactive) | 7.7% (inactive) | 98.9 | -1.3% (inactive) | 104 | -0.465 (inactive) | 2.3e-05 (inactive) | 0.00728 (inactive) | 9.39% (inactive) | 18.3% (inactive) |  | 
Cn1c2c(c(=O)n(C)c1=O)CN(CCCN1CCOCC1)CN2 | 541 | -5% (inactive) | 9.8% (inactive) | 115 | 41.5% (inactive) | 90.5 | -0.595 (inactive) | 2.4e-05 (inactive) | 0.00524 (inactive) | 8.17% (inactive) | 16.9% (inactive) |  | 
CCOC(=O)C(C)Sc1nc2c(cnn2-c2ccc(C)cc2)c(=O)[nH]1 (stereo not given) | 239 | -1.3% (inactive) | 6.8% (inactive) | 102 | 11.9% (inactive) | 110 | -0.503 (inactive) | 8.8e-05 (inactive) | 0.00678 (inactive) | 6.58% (inactive) | 8.01% (inactive) |  | 
CCc1cc2c(NCCC(=O)O)nc(C)nc2s1 | 222 | -13.7% (inactive) | 13.8% (inactive) | 79 | -7.8% (inactive) | 104 | -0.575 (inactive) | -4e-05 (inactive) | 0.00598 (inactive) | 2.05% (inactive) | 15.1% (inactive) |  | 
Cc1cc(NC(=O)CCC(=O)N(CC2CCCO2)C(C(=O)NC2CCCC2)c2ccccc2C)no1 (stereo not given) | 341 | 0% (inactive) | 26.9% (inactive) | 63.6 | -106% (inactive) | 117 | -0.453 (inactive) | -5.7e-05 (inactive) | 0.00469 (inactive) | 20.9% (inactive) | 21.7% (inactive) |  | 
CCOc1cc(N2CCOCC2)c(OCC)cc1NC(=O)COC(=O)CCc1c[nH]c2ccccc12 | 300 | -5.2% (inactive) | 7.9% (inactive) | 105 | -28% (inactive) | 109 | -0.273 (inactive) | -1.5e-05 (inactive) | 0.00571 (inactive) | 2.83% (inactive) | 20.2% (inactive) |  | 
CC(NO)C(C)(C)NO (stereo not given) | 331 | 4.4% (inactive) | -7.5% (inactive) | 101 | -18.8% (inactive) | 126 | -0.493 (inactive) | 9e-05 (inactive) | 0.00819 (inactive) | 3.35% (inactive) | 10.7% (inactive) |  | 
Nc1nc(-c2ccccc2)cc(C(F)(F)F)n1 | 457 | -7.5% (inactive) | 1.3% (inactive) | 98.1 | -11.2% (inactive) | 107 | -0.571 (inactive) | 1.4e-06 (inactive) | 0.00753 (inactive) | 11% (inactive) | 6.96% (inactive) |  | 
O=C(O)CCCC(=O)NCCc1ccncc1 | 425 | 8.1% (inactive) | -3.6% (inactive) | 112 | 1.4% (inactive) | 112 | -0.519 (inactive) | -7e-06 (inactive) | 0.00581 (inactive) | 3.6% (inactive) | 33.4% (inactive) |  | 
CC1(C)Cc2noc(N)c2C(C)(C)N1OC(=O)c1ccccc1 | 322 | 2.4% (inactive) | 1.8% (inactive) | 99 | -48.1% (inactive) | 126 | -0.463 (inactive) | 1.8e-05 (inactive) | 0.00527 (inactive) | -2.74% (inactive) | 5.08% (inactive) |  | 
Cc1nnc(SCC(=O)NCc2ccc3c(c2)OCO3)s1 | 418 | 3.1% (inactive) | -12% (inactive) | 101 | -57% (inactive) | 106 | -0.468 (inactive) | -4.3e-05 (inactive) |  | 5.5% (inactive) | 11.6% (inactive) | 0.00565 (inactive) | inactive
COc1oc(-c2ccccc2)nc1C(F)(F)F | 353 | 4.1% (inactive) | 0.7% (inactive) | 106 | -15.8% (inactive) | 116 | -0.473 (inactive) | -3.2e-05 (inactive) | 0.00537 (inactive) | 3.7% (inactive) | 12.2% (inactive) |  | 
O=C(Nc1cccnc1N1CCOCC1)c1ccco1 | 579 | -0.3% (inactive) | 4.6% (inactive) | 104 | -56.6% (inactive) | 109 | -0.221 (inactive) | -1.1e-05 (inactive) | 0.00549 (inactive) | 10.9% (inactive) | 10.7% (inactive) |  | 
COC(=O)c1ccccc1NC(=O)c1cnc2sccn2c1=O | 505 | -19.2% (inactive) | 14% (inactive) | 77.5 | 14.9% (inactive) | 98 | -0.369 (inactive) | -5.8e-05 (inactive) |  | 5.91% (inactive) | -1.07% (inactive) | 0.00479 (inactive) | inactive

Source: PubChem BioAssay
